The target in assay [1] is T1, Prostaglandin G/H synthase 1 (Ovis aries, UniProt P05979).
T1 sequence (P05979 whole entry): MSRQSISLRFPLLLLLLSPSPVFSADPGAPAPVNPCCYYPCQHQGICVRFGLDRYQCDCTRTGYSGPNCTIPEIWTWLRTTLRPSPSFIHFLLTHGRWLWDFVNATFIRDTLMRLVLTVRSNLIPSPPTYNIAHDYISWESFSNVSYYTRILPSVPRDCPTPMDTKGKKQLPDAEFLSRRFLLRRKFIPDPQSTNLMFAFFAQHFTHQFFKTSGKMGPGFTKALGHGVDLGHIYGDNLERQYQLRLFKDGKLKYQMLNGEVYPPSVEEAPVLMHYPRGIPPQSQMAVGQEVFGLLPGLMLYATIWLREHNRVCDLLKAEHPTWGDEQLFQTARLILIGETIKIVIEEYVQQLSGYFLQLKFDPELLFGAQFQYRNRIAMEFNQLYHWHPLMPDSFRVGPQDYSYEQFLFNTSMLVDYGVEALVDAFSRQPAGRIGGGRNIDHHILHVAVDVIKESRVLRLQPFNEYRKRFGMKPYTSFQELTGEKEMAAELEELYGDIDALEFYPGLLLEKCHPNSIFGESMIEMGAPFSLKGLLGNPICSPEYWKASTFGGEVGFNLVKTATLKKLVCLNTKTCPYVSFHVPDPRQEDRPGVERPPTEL
Kind of assay: Inhibition of ram seminal vesicle COX1 assessed as PGE2 production by enzyme immunoassay. The procedure, abridged:
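Purified PGHS-1 from ram seminal vesicles; PGE2 product measured by competitive EIA; samples in ethanol. IC50 from at least three concentrations, duplicates, at least three independent experiments, by nonlinear regression.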

Assay [2] has as its system Mus musculus. Put plainly: Antiinflammatory effect in CD1 mouse ear dermatitis model assessed as preservance of mast cell degranulation at 0.4 umol administered topically per cm'2 of ear measured after 6 hrs post dermatitis induction relative to control. The class given is functional, organism-based. The procedure, abridged:
(§1)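 Male CD-1 mice (28–32 g) anesthetized with ketamine 145 mg/kg ip; right ear (about 1 cm2) given 80 μg croton oil in 15 μL acetone with test substance co-applied in acetone; controls irritant only; left ear untreated. Ears fixed in 10% formalin, paraffin-embedded, 10 μm sections stained hematoxylin-eosin or Giemsa, examined by light microscopy at set times after induction.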

Assay [3] concerns Mus musculus. Kind of assay: Antiinflammatory effect in CD1 mouse ear dermatitis model assessed as reduction in mast cell degranulation at 0.4 umol administered topically per cm'2 of ear measured after 6 hrs post dermatitis induction relative to control. The format is functional, organism-based. Put shortly:
as §1

In assay [4] the test system is Mus musculus. Kind of assay: Antiinflammatory effect in CD1 mouse ear dermatitis model assessed as reduction in cellular changes at 0.4 umol administered topically per cm'2 of ear measured after 6 hrs post dermatitis induction relative to control. The format is functional, organism-based. The procedure, abridged:
as §1

The test system of assay [5] is Mus musculus. Kind of assay: Antiinflammatory effect in CD1 mouse ear dermatitis model assessed as reduction in vascular changes at 0.4 umol administered topically per cm'2 of ear measured after 6 hrs post dermatitis induction relative to control. The class given is functional, organism-based. Put shortly: as §1
Assay [6] relates to Mus musculus. Kind of assay: Antiinflammatory effect in CD1 mouse ear dermatitis model assessed as reduction in leukocyte infiltration-based myeloperoxidase at 0.4 umol administered topically per cm'2 of ear measured after 6 hrs post dermatitis induction relative to control. The format is functional, organism-based. Put shortly: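 CD-1 mice, croton oil 80 μg in acetone on right ear with topical test substance; ear punch (6 mm) homogenized in 0.1 M sodium acetate pH 4.2 with 0.1% HTAB, centrifuged 15000g 5 min; supernatant myeloperoxidase measured with TMB (2.83 mM) and 0.7 mM H2O2, 5 min at 25 °C, stopped with acetic acid, A620; duplicates; units = nM TMB oxidized/min.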

Assay [7] has as its system Radical scavenging activity. Kind of assay: Antioxidant activity assessed as DPPH free radical scavenging activity after 30 mins by spectrophotometry. The class given is functional. In general terms: The DPPH test is a chemical assay of radical scavenging.

Usually IC50 stands for the point on the concentration scale where inhibition reaches its midpoint.

Activity calls are given as the source filed them. The rule behind the calls is not given here.

`C[C@@H]1[C@H](C)[C@@H](c2ccc(O)cc2)O[C@H]1c1ccc(O)cc1`: the IC50 in assay [1] was over 50 µM.

With `C/C=C/c1ccc2c(c1)[C@@H](C)[C@H](c1ccc(O)cc1)O2`, the inhibition entry in assay [2], in assay [3], in assay [4], in assay [5] and in assay [6] was “Active” throughout. Further, the IC50 in assay [1] is over 50 µM.

In the case of `C/C=C/c1ccc2c(c1)[C@H](CO)[C@@H](c1ccc(O)cc1)O2`, the IC50 in assay [1] is over 50 µM.

As for `C/C=C/c1ccc2oc(-c3ccc(O)cc3)c(C)c2c1` [RATANIAPHENOL II], the concentration for half-maximal inhibition (IC50) in assay [1] was found to be 3 µM.

`C/C=C/c1ccc2oc(-c3ccc(OC)cc3O)cc2c1` [RATANIAPHENOL I]: the IC50 result is “Dose-dependent effect” in assay [7], 24.2 µM in assay [7] (read-out: IC50) and over 50 µM in assay [1].

In the case of `C[C@@H]1[C@H](C)[C@@H](c2ccc(O)cc2)O[C@@H]1c1ccc(O)cc1`, in assay [1], the IC50 is over 50 µM.

Regarding `COc1ccc(-c2cc3cc(CCCO)ccc3o2)c(O)c1`, the inhibition result in assay [2], in assay [3], in assay [4], in assay [5] and in assay [6] was “Active” throughout. Further, the IC50 result is “Dose-dependent effect” in assay [7], 42.3 µM in assay [7] (read-out: IC50) and over 50 µM in assay [1].

Take `COc1cc(O)ccc1-c1cc2cc(CCCO)ccc2o1`: the values for the IC50 result in assay [7], in assay [7] (read-out: IC50) and in assay [1] were “Dose-dependent effect”, 37.7 µM and over 50 µM, respectively.

For the molecule `C/C=C/c1ccc2oc(-c3ccc(O)cc3OC)cc2c1` [RATANIAPHENOL III], the results for the IC50 entry in assay [7], in assay [7] (read-out: IC50) and in assay [1] were “Dose-dependent effect”, 36.3 µM and 2.7 µM, respectively.

`C/C=C/c1ccc2oc(-c3ccc(O)cc3O)cc2c1`: the IC50 result is “Dose-dependent effect” in assay [7], 22.1 µM in assay [7] (read-out: IC50) and 3.8 µM in assay [1].

On to `C/C=C/c1ccc2oc(-c3ccc(O)cc3)cc2c1`, for which the IC50 in assay [1] came out at 18.3 µM.

For the origin of these results see ChEMBL document CHEMBL2146414, “Lignan derivatives from Krameria lappacea roots inhibit acute inflammation in vivo and pro-inflammatory mediators in vitro” (J Nat Prod, 2011).
